{"data": "Experimental data from different studies", "target": "Cytoplasmic tyrosine-protein kinase BMX (BMX, Homo sapiens, UniProt P51813)", "Sequence (P51813 1-675, as in one of the studies)": "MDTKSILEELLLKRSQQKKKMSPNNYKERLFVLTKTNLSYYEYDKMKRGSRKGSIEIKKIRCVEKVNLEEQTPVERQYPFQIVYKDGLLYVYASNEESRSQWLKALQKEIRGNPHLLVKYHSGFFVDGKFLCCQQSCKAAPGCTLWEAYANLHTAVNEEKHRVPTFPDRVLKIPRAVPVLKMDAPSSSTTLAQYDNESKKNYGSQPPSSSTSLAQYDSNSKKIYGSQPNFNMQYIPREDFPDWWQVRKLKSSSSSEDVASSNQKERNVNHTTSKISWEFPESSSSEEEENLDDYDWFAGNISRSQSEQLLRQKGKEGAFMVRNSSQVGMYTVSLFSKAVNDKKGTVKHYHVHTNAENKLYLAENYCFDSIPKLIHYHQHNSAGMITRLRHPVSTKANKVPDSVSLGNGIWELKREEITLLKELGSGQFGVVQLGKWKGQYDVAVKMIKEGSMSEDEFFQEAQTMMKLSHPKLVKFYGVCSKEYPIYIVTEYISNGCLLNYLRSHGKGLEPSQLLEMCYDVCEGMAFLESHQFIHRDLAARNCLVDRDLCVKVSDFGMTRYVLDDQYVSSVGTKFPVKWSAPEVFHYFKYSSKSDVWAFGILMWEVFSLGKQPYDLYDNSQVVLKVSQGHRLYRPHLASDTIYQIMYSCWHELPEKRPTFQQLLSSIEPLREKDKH"}
{"Structure (SMILES)": "Cn1cc(-c2cccc(N3CCc4c(sc5c4CC(C)(C)C5)C3=O)c2CO)cc(Nc2ccncn2)c1=O", "test": "enzyme activity, inhibitor", "setting": "1 µM", "quantity": "inhibition", "result": "49%"}
{"Structure (SMILES)": "Cn1cncc1[C@@](O)(COc1ccc(C#N)cc1-c1ccc(OC(F)(F)F)cc1)c1ccc(C#N)cc1", "test": "cell-free assay, competition with immobilised ligand", "setting": "1 µM", "quantity": "remaining binding", "result": "64%"}
{"Structure (SMILES)": "CCn1cnc2c(Nc3cccc(Cl)c3)nc(N[C@H]3CCCC[C@H]3N)nc21", "test": "enzyme activity, inhibitor", "setting": "0.5 µM", "quantity": "remaining activity", "result": "90.7%"}
{"Structure (SMILES)": "Nc1ncc(-c2nc(N3CCOCC3)nc(N3CCOCC3)n2)c(C(F)F)n1", "test": "binding, competition with immobilised ligand", "setting": "10 µM", "quantity": "remaining binding", "result": "86%"}
{"Structure (SMILES)": "COc1ncccc1-c1cnn2ccc(N3CCN(C(=O)OC(C)C)CC3)nc12", "test": "binding, competition with immobilised ligand", "setting": "1 µM", "quantity": "remaining binding", "result": "91%"}
{"Structure (SMILES)": "O=c1[nH]c2ccccc2n1C1CCN(Cc2ccc(-c3[nH]c4cc5ncnc5cc4nc3-c3ccccc3)cc2)CC1", "test": "cell-free assay", "setting": "0.5 µM", "quantity": "remaining signal", "result": "108%"}
{"Structure (SMILES)": "C#Cc1n[nH]c2c(-c3cn([C@@H](C)c4ccccn4)c(=O)[nH]c3=O)cc(F)cc12", "test": "enzyme activity, inhibitor", "setting": "0.1 µM", "quantity": "inhibition", "result": "-1.6%"}
{"Structure (SMILES)": "N#CC1(c2ccccn2)CCN(Cc2cc(C(=O)O)c(=O)n3ccccc23)CC1", "test": "cell-free assay, competition with immobilised ligand", "setting": "1 µM", "quantity": "remaining binding", "result": "88%"}
{"Structure (SMILES)": "Cc1nn(C)cc1-c1nc2c(N3CCN(Cc4ccc(Cl)cc4)CC3)c(Cl)cnc2[nH]1", "test": "binding, competition with immobilised ligand", "setting": "1 µM", "quantity": "remaining binding", "result": "100%"}
{"Structure (SMILES)": "Cn1cc(-c2cc(F)cc(N3CCn4c(cc5c4CCCC5)C3=O)c2CO)cc(Nc2ccc(N3CCN(C4COC4)CC3)cn2)c1=O", "test": "enzyme activity, inhibitor", "setting": "0.1 µM", "quantity": "inhibition", "result": "37%"}
{"Structure (SMILES)": "C#Cc1n[nH]c2c(-c3cn([C@@H](C)c4ccccc4)c(=O)[nH]c3=O)cc(F)cc12", "test": "enzyme activity, inhibitor", "setting": "0.1 µM", "quantity": "inhibition", "result": "-7.4%"}
